Data taken from ChEMBL document CHEMBL1649253, “New approach for drug susceptibility testing: monitoring the stress response of mycobacteria” (2009).
≈ marks a conversion by molar mass, not a printed value.

How the values were obtained:
Assay type in all cases: functional
[1] = test system: Mycobacterium tuberculosis; assay: Antibacterial activity against rifampin-resistant Mycobacterium tuberculosis H37Ra
How it was run: (§1)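 Broth microdilution in supplemented 7H9 (complete) medium with twofold drug dilutions. Inoculum 10^6 CFU/ml from cultures grown at 37°C to mid- or late-log phase. Incubated 21 days at 37°C, then turbidity inspected by eye against drug-free controls. MIC is the lowest concentration with no visible growth.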

[2] = test system: Mycobacterium tuberculosis; assay: Antibacterial activity against isoniazid-resistant Mycobacterium tuberculosis H37Ra; how it was run: as §1
[3] = test system: Mycobacterium tuberculosis; assay: Antibacterial activity against pyrazinamide-resistant Mycobacterium tuberculosis H37Ra; how it was run: as §1
[4] = test system: Mycobacterium tuberculosis; assay: Antibacterial activity against ethambutol-resistant Mycobacterium tuberculosis H37Ra; how it was run: as §1

CC[C@@H](CO)NCCN[C@@H](CC)CO [ETHAMBUTOL]
MIC [1]: 5 µg/mL (≈ 24.5 µM) | MIC [2]: 5 µg/mL (≈ 24.5 µM) | MIC [3]: 5 µg/mL (≈ 24.5 µM) | MIC [4]: > 400 µg/mL

NNC(=O)c1ccncc1 [ISONIAZID]
MIC [1]: 0.2 µg/mL (≈ 1.46 µM) | MIC [2]: > 16 µg/mL | MIC [3]: 0.2 µg/mL (≈ 1.46 µM) | MIC [4]: 0.2 µg/mL (≈ 1.46 µM)

NC(=O)c1cnccn1 [PYRAZINAMIDE]
MIC [1]: 50 µg/mL (≈ 406 µM) | MIC [2]: 50 µg/mL (≈ 406 µM) | MIC [3]: > 4000 µg/mL | MIC [4]: 50 µg/mL (≈ 406 µM)

CO[C@H]1/C=C/O[C@@]2(C)Oc3c(C)c(O)c4c(O)c(c(/C=N/N5CCN(C)CC5)c(O)c4c3C2=O)NC(=O)/C(C)=C\C=C\[C@H](C)[C@H](O)[C@@H](C)[C@@H](O)[C@@H](C)[C@H](OC(C)=O)[C@@H]1C [RIFAMPIN]
MIC [1]: 16 µg/mL (≈ 19.4 µM) | MIC [2]: 0.2 µg/mL (≈ 0.243 µM) | MIC [3]: 0.2 µg/mL (≈ 0.243 µM) | MIC [4]: 0.2 µg/mL (≈ 0.243 µM)
